Tn6 DDE FP – inhibitors of Tn6 peptide binding to human fibrin DD(E); Fibrin DD(E) TRITC-Tn6 fluorescence polarization displacement; inhibition, % at 8.3 µM; 370,000 tested, 0.21% active;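 active = inhibition above a per-campaign cutoff: mean of compounds within control limits plus 3 SD, cut at about 15% in these data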;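 also: 0% = median of all compound wells on the plate and 100% = blocking peptide control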
PLCb3 inh – inhibitors of human phospholipase C beta3; Q01970; Purified PLC-beta3, fluorogenic substrate, fluorescence; inhibition, % at 12.2 µM; 370,000 tested, 0.18% active; in the data active = inhibition above about 11%;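 also: 0% = median of compound wells on plate and 100% = full blocker control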
NRP1-CendR mod – modulators of CendR peptide binding to human neuropilin-1; O14786; FAM-RPARPAR peptide binding to NRP-1, fluorescence polarization; inhibition, % at 25 µM; AID 602438; 360,000 tested, 0.85% active;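 active = inhibition or corrected inhibition above about 18%, plus a signal ratio from 0.5 to 1.5, limit read from the data, passing the limit was not always enough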
Target sequence (O14786 whole entry, looked up): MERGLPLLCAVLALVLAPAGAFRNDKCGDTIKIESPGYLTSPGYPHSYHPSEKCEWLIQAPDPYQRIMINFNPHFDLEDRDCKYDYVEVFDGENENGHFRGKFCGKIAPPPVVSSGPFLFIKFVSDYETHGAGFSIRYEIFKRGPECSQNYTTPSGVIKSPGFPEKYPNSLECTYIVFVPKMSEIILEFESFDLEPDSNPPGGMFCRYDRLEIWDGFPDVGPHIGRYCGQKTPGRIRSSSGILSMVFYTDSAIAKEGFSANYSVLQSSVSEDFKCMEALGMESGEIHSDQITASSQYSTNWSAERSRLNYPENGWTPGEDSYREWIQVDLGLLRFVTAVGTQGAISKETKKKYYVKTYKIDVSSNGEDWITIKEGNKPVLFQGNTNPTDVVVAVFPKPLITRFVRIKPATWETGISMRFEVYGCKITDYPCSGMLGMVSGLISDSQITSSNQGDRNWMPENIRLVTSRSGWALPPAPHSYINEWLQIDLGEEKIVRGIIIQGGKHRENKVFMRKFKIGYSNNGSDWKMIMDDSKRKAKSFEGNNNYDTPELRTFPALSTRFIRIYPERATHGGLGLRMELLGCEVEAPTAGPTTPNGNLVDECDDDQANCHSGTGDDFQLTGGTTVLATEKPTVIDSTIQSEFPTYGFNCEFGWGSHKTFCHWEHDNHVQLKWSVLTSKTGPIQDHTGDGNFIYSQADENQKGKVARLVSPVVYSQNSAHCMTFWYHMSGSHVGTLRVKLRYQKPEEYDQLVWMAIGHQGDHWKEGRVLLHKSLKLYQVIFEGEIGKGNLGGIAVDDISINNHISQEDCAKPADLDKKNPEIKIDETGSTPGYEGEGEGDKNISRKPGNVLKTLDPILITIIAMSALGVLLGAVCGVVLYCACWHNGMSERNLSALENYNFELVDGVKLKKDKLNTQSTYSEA
KLK7 zymogen act – activates the human kallikrein-7 zymogen | P49862 | purified proKLK7, EDANS-DABCYL substrate fluorescence; 100% is mature enzyme control, 0% vehicle | activation, % at 7 µM | 370,000 tested, 0.9% active | AID 652039;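 active = activation above the mean of all tested compounds plus 3 SD, computed per campaign excluding outliers beyond control limits, cut at about 13% in these data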
DDE Tn7 FP inh – DD(E)-Tn7 binding inhibition, primary FP screen. P02675. FP displacement of FITC-Tn7 peptide from fibrin DD(E); 0% = median of compound wells per plate. inhibition, % at 8.3 µM. 370,000 tested, 0.13% active. AID 720508;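 active = inhibition above the mean of compounds falling within the control limits plus 3 SD of them, cut at about 14% in these data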;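 also: 0% = plate median of compound wells and 100% = 10 µM Aha-Tn7 peptide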
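Measure: % inhibition scaled between sample-field median and high-control FP; Test system: human fibrin DD(E); Quantity: 2 µM final DD(E) protein; Doses: one dose, 8.3 µM nominal; Schedule: compound with protein 10 min, then 3 h after probe, room temperature; Detection: fluorescence polarization; Medium: Tris buffer with calcium and detergent, pH 7.8.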
PLC-gamma1 inh – inhibitors of human phospholipase C gamma1; P19174; purified PLC-gamma1, fluorogenic substrate, fluorescence; inhibition, % at 12.2 µM; 370,000 tested, 0.84% active; in the data active = inhibition above about 9.5%
Numbers without * were called inactive; i = inactive; nt = not tested or not shown. Only some compounds are listed: those with a hit (about 3% of all), similar ones and a draw of the others.

SMILES	Tn6 DDE FP	PLCb3 inh	NRP1-CendR mod	KLK7 zymogen act	DDE Tn7 FP inh	PLC-gamma1 inh
Cc1ccccc1NS(=O)(=O)c1cc(S(C)(=O)=O)ccc1C	-1.8	2.0	-15.9	0.1	5.1	0.8
C#CCNC(=O)C[C@H]1C[C@@]2(C(=O)OC)C(=C[C@H](COCc3ccccc3)O[C@@H]2C)N(Cc2ccc(Cl)cc2Cl)C1=O	8.9	-1.1	nt	0.9	4.9	1.5
O=C(c1nc(-c2ccccc2)n(-c2ccccc2)n1)N1CCN(S(=O)(=O)c2ccccc2)CC1	6.5	3.2	-6.7	1.0	-7.8	10.6*
COc1ccc(/C=C/S(=O)(=O)NCCc2ccccc2)c(CNC(=O)OC(C)(C)C)c1	3.0	-4.4	nt	0.3	4.9	-3.7
CCCCOc1ccc(C(=O)Nn2cnnc2)cc1	1.8	1.8	24.9*	-0.8	1.3	0.1
COC/C=C/C1=CC2=CC(=O)C(C)(OC(=O)c3cnc4ccccc4n3)C(=O)C2=CN1Cc1ccc(OC)cc1 (stereo unspecified)	-2.5	-9.9	37.0*	-0.4	-7.7	-4.5
CCCNC(=O)COC(=O)c1ccc(OCC(=O)Nc2ccccc2OC)c(OC)c1	-3.9	3.2	-8.8	-0.6	-1.4	0.3
COc1ccc(OCc2nn3c(-c4ccco4)nnc3s2)cc1	0.3	-1.1	-4.3	0.0	-0.7	1.2
CS(=O)(=O)NN1C(=O)c2ccccc2NC1c1cccc2cccnc12 (stereo unspecified)	-7.9	-82.5	3.0	4.2	1.9	-79.3
CCc1ccc(OC)c(S(=O)(=O)Nc2ccccc2C)c1	1.7	-1.4	1.7	0.4	-0.2	2.2
O=c1cc(C(F)(F)F)[nH]c2ccc(C(F)(F)F)cc12	-6.0	-19.5	-5.8	1.4	6.5	-7.4
COc1ccc(CNCC#Cc2cccnc2)c(OC)c1	-2.0	-3.5	nt	-0.1	3.0	-4.5
O=C(NNC(=O)c1cc(S(=O)(=O)N2CCOCC2)c(Cl)cc1Cl)c1ccccc1F	-0.7	-7.2	17.2*	0.2	-0.9	-6.0
C=C1CCN([C@@H](CC(C)C)C(=O)NCCC(C)C)S(=O)(=O)c2ccccc21	1.2	-0.8	23.7*	-0.9	1.1	4.7
Cc1ccc(C(=O)c2ccccc2C(=O)OCC(=O)Nc2ccc(SC(F)F)cc2)cc1	-4.9	-0.3	-15.2	-0.6	3.5	1.1
Nc1cc2ccncc2c2ccccc12	4.2	i	-1.0	102.7*	-3.2	i
O=C(c1nc2nc(-c3ccccc3)cc(C(F)(F)F)n2n1)N1CCOCC1	-2.8	-5.0	0.1	0.4	6.2	-7.2
O=C(c1ccc(Br)o1)N(Cc1ccccc1)Cc1ccccc1	-3.0	-3.4	-2.3	-0.2	4.4	-2.8
Nc1[nH]c(C(=O)c2ccccc2)c(-c2ccccc2C(F)(F)F)c1C(=O)c1c[nH]c2ccccc12	6.3	-20.8	nt	-0.8	-2.7	-15.5
O=c1c(-c2ccc([N+](=O)[O-])cc2)coc2c(O)c(O)ccc12	-9.8	-5.6	-45.3	5.6	-7.2	1.6
CCCCCCCCN1CN2Cc3cc(F)ccc3C2CS1(=O)=O (stereo unspecified)	1.8	-1.9	nt	0.3	-10.5	-2.8
C=CCN(CC=C)C(=O)C1CC(=O)N(c2ccc(Br)cc2)C1 (stereo unspecified)	-4.0	7.5	30.0*	0.4	-9.8	9.1
COC(=O)C[C@@H]1CC[C@H]2[C@H](COc3ccc(NC(=O)c4ccc(OC)cc4)cc3C(=O)N2C)O1	-5.5	2.5	nt	-0.1	-6.3	3.4
CN(C)c1nc(N(C)C)nc(N(C)C)n1	-13.1	2.3	7.5	0.6	0.7	9.6*
O=S1(=O)CCOCCCN1Cc1ccc(Cl)cc1	4.9	-0.6	24.5*	-0.1	7.8	1.9
COc1ccc(-c2cc(C(F)(F)F)n3nc(C(=O)NCCN4CCOCC4)cc3n2)cc1	-9.8	i	8.0	-11.5	1.6	i
O=C1OC(N2C(=O)CC[C@H]2C(=O)NCC2CCCO2)c2ccccc21 (stereo partly specified)	-12.7	-0.1	21.7*	0.2	2.4	8.4
O=C(OCn1nnc2ccccc2c1=O)c1cccnc1Cl	3.4	7.9	-30.9	0.2	-1.1	11.9*
O=C1NC(=O)/C(=C/c2ccco2)N1	4.2	-6.6	25.4*	0.1	3.2	-4.8
O=C(CN(CC1CCCO1)C(=O)CNS(=O)(=O)c1ccc(Cl)cc1)NCC1CCCO1 (stereo unspecified)	2.9	4.5	30.2*	0.1	2.0	-0.1
